This is one part of a sample in which hits are shown more often than they occur.
Lmaj promast = Leishmania major promastigote growth inhibition, primary screen | Leishmania major promastigotes, resazurin fluorescence viability | inhibition, % at 10 µM | hit rate 9% among 200,000; in the data active = inhibition above about 50%;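 also: promastigotes grown with compound for 44 hours at 28 °C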
NALP3 yeast inh = NALP3 inflammasome inhibitors in reconstituted yeast, primary screen, luminescence, uHTS; inhibition, % at 10 µM; hit rate 0.39% among 330,000; Yeast reconstituted NLRP3/ASC/caspase-1, beta-gal luminescence, 24 h; AID 2825, 2010;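 active = inhibition of 50% or more; inactive = inhibition below 50%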
T cruzi repl = inhibitors of intracellular T. cruzi growth, primary screen, luminescence, NIH3T3 host cells; T. cruzi beta-gal in NIH3T3, 90 h; inhibition, % (no concentration beside the values); hit rate 1.4% among 300,000;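 active = mean inhibition across valid replicates above about 55%, limit read from the data; inconclusive = mean below that limit but half or more replicates reach it; inactive = mean below it, under half of replicates reach it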;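 also: signal also drops with host cell toxicity which is not excluded here; higher percent means less beta-gal luminescence so fewer parasites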
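System: Mouse NIH/3T3 fibroblasts infected with β-gal-expressing T. cruzi Tulahuen C4 | Quantity: NIH/3T3 cells, 5,000 per well | Reagent: 5000 reporter trypomastigotes per well | Dosing: Compound pinned at 50 nL/well, DMSO | Schedule: 3 h host attachment, then at least 90 h co-culture | Detection: GalScreen luminescence, 60 min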
Calb FLC = C. albicans growth inhibition with fluconazole, primary screen, CaCi-2 strain, Alamar Blue fluorescence; growth inhibition, % (test concentration not listed); hit rate 0.57% among 300,000; C. albicans CaCi-2 + fluconazole, 48 h;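 active = growth inhibition above about 58% in most replicates, limit read from the data, passing the limit was not always enough; inconclusive = exactly half the replicates above a set limit; inactive = most replicates below a set limit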;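 also: all wells also contain fluconazole at 8 µg/ml as a sub-toxic cotreatment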
NALP1 inh = NALP1 inflammasome inhibitors in reconstituted yeast, colorimetric, S. cerevisiae, triplicate retest; S. cerevisiae NALP1/ASC/caspase-1 growth, X-gal OD620, 72 h; inhibition, % at 10 µM; hit rate 0.61% among 280,000; in the data active = inhibition mostly above about 24%, no sharp cut-off; inactive = mostly below about 32%
PolyA inh = polyadenylation inhibitors in yeast reporter cells, primary screen, luminescence, S. cerevisiae; S. cerevisiae SKY197-pL101 polyadenylation reporter, beta-gal luminescence; efflux-impaired pdr1/pdr3 knockout yeast; score 100 = 6 SD above DMSO; activity score, % at 12 µM; hit rate 0.02% among 300,000; AID 1875, 2009;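 active = lowest replicate activity score at least 50, where 100 means six control SD above control mean; inconclusive = lowest score under 50 but half or more replicates reach 50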;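 also: yeast exposed to compound for 9 h at 30 °C; higher score means more reporter readthrough which indicates perturbed polyadenylation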
Large screens that a line does not name were inactive.

COc1cc(OC)cc(C(=O)Nc2cccc(C(C)=O)c2)c1	none
CC(C)(C)[C@H](N)C(=O)N[C@H]1CCC2C3CC=C4C[C@@H](O)CC[C@]4(C)C3CC[C@@]21C (some centres not stated)	none (no result: Lmaj promast, T cruzi repl, Calb FLC, NALP1 inh, PolyA inh)
Fc1ccccc1CN1CCCN(C(=S)Nc2cccc(Cl)c2)C1	Lmaj promast 86
O=C(c1ccccc1)C(C(=O)N1CCc2ccccc2C1)n1ccccc1=O (configuration not stated)	Lmaj promast 73
C=CCn1c(C)nnc1SCC(=O)Nc1cc(S(=O)(=O)N2CCCC2)ccc1Cl	none (no result: Lmaj promast, T cruzi repl, Calb FLC, NALP1 inh, PolyA inh)
OC(CNC1CCCC1)COc1c(F)cc(Br)cc1F (configuration not stated)	Lmaj promast 93
O=C(NC1(C(F)(F)F)NC(=O)N(c2ccccc2)C1=O)c1cccs1 (configuration not stated)	Lmaj promast 57
CCC[C@@H](CNC)NC[C@H](Cc1ccccc1)NCCCCc1ccccc1	none (no result: Lmaj promast)
CCc1ccc(CN2CCCC(CNC(=O)c3cccc(OC)c3OC)C2)cc1 (configuration not stated)	T cruzi repl 61 (no result: Lmaj promast)
O=C(CN1CCC(O)(c2ccc3c(c2)OCO3)CC1)N1CCOCC1	none
CN(Cc1ccccc1)c1nc2c(c(=O)[nH]c(=O)n2C)n1Cc1ccccc1Cl	Lmaj promast 70
CSCC(C)N1CCC(CO)(CCc2ccccc2)CC1 (configuration not stated)	Lmaj promast 82
CC(c1ccccc1C(O)c1ccccc1)N(C)C (configuration not stated)	none
CCOC(=O)NC(=O)/C(C#N)=N/Nc1ccc(F)cc1	NALP1 inh 38
COc1ccc(C(=O)Nc2ccccc2C(=O)N2CCCCCC2)cc1OC	none (no result: Lmaj promast)
CC(OC(=O)CCN=C1NS(=O)(=O)c2ccccc21)C(=O)NCc1ccccc1 (configuration not stated)	none (no result: Lmaj promast, NALP1 inh)
COc1ccc(S(=O)(=O)N2CCN(C3CCCC(C)C3)CC2)cc1 (configuration not stated)	none (no result: Lmaj promast)
Cc1noc(C)c1S(=O)(=O)N1CCC(C(=O)N2CCC(N3CCCCC3)CC2)CC1	none
Cc1cc(=O)[nH]c(SCc2nc3ccc([N+](=O)[O-])cc3[nH]2)n1	Lmaj promast 55
COc1ccc(/C=N/n2c(SC)nnc2-c2ccccc2)cc1C	Lmaj promast 63.4
O=C1CSC(c2cn(-c3ccccc3)nc2-c2cc3ccccc3o2)N1Cc1ccccc1 (configuration not stated)	Lmaj promast 79
Cc1c(O)ccc(/C=N/Nc2nc(-c3cccnc3)nc3ccccc23)c1O	T cruzi repl 56 (no result: Lmaj promast)
CCN(CC)c1c([N+](=O)[O-])c(=O)oc2ccccc12	none
CSCCC(NS(=O)(=O)c1ccc2c(c1)OCCO2)C(=O)N(C)Cc1ccccc1F (configuration not stated)	none (no result: Lmaj promast, T cruzi repl, Calb FLC, NALP1 inh, PolyA inh)
O=C(Nc1ccccc1)Nc1ccc2c(c1)CCC2	none (no result: Lmaj promast)
CC(O)CNCCCCOc1ccc(OCc2ccccc2)cc1 (configuration not stated)	Lmaj promast 96.9
CCOc1ccc(C(=O)Nc2cc(S(=O)(=O)Nc3ccccc3Cl)ccc2N2CCOCC2)cc1	Lmaj promast 97.4
O=C(c1ccccn1)N1N=C2/C(=C/c3ccccc3)CCCC2C1c1ccccc1 (configuration not stated)	Lmaj promast 93.9
Cc1ccc(NC(=O)Cn2c(=O)cnc3ccccc32)cc1S(=O)(=O)N(C)C	none
COc1ccc(S(=O)(=O)N(C)c2ccc(C(=O)N3CCCCC3)cc2)cc1	none (no result: Lmaj promast)
CCOC(=O)Cc1csc(NC(=O)c2ccncc2)n1	none
Cc1ccc(C(CC(=O)c2ccco2)SCCO)cc1 (configuration not stated)	none
CCOC(=O)C1(Cc2cccc(Cl)c2)CCCN(C2CCN(C(C)=O)CC2)C1 (configuration not stated)	Lmaj promast 83
O=C(Cc1ccccc1)N/N=C/c1cc(Br)cc(Cl)c1O	Lmaj promast 82, Calb FLC 114
COc1ccc(CSC(=N)N)cc1[N+](=O)[O-]	none
CC1CCCC(NC(=O)CSC2CCCCC2)C1C (configuration not stated)	none

Assay outcomes deposited in PubChem by several laboratories.
